The values below come from ChEMBL document CHEMBL1153441 (J Med Chem, 2009).

Test [1] deals with T1, 5-hydroxytryptamine receptor 7 (Homo sapiens, UniProt P34969). Put plainly: Displacement of [3H]LSD from human recombinant 5HT7 receptor expressed in CHOK1 cells. It counts as cell-based, CHO-K1. Summed up: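 Transfected CHO-K1 membranes in 50 mM Tris-HCl, 10 mM MgSO4, 0.5 mM EDTA, pH 7.4, incubated 120 min at 27 °C with 3 nM [3H]LSD; nonspecific binding with 25 µM clozapine. Ligands screened at 1 µM, then six-concentration curves if displacement over 55%.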
For orientation: Loss of bound radioactivity is the signal in a displacement assay; it reports binding, not function.

Test [2] concerns the target T2, 5-hydroxytryptamine receptor 1A (Homo sapiens, UniProt P08908).
T2 sequence (P08908 whole entry): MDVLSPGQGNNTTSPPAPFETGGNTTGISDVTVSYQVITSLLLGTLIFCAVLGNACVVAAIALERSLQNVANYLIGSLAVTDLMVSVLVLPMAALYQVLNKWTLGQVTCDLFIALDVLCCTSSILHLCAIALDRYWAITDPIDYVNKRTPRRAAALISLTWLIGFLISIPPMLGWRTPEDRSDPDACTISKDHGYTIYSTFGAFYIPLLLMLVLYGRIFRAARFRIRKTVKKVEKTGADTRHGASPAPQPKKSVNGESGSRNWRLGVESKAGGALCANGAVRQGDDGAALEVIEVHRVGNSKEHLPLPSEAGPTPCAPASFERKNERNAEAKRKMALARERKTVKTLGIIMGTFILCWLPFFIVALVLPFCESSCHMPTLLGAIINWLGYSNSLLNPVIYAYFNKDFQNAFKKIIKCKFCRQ
As to the kind of experiment: Displacement of [3H]8-OH-DPAT from human recombinant 5HT1A receptor expressed in HEK293 cells. The format is cell-based. Put shortly:
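Membranes from HEK-293 cells expressing human 5-HT1A receptor were incubated in the dark with 4.9 nM [3H]-8-OH-DPAT for 120 min at 37 °C in 50 mM Tris-HCl, 5 mM MgSO4, pH 7.4. Nonspecific binding was taken with 10 µM 5-HT. Filters were presoaked in 0.5% PEI, and bound radioactivity was counted by scintillation. Compounds were screened at 1 µM, then given six-point curves; Ki was derived by Cheng-Prusoff. Triplicates, 2-4 experiments.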

Test [3] deals with T1, 5-hydroxytryptamine receptor 7. Put plainly: Antagonist activity at human recombinant 5HT7 receptor expressed in CHOK1 cells assessed as inhibition of serotonon-induced increase in cAMP levels by HTRF assay relative to untreated control. The format is functional, cell-based, CHO-K1. On the technique in general: Changes in cAMP serve as a functional read-out for many G protein-coupled receptors.

The species named for test [4] is Homo sapiens. Put plainly: Selectivity for human recombinant 5HT7 receptor over human recombinant 5HT1A receptor.
For test [5], the target named is T1, 5-hydroxytryptamine receptor 7. As to the kind of experiment: Antagonist activity at human recombinant 5HT7 receptor expressed in CHOK1 cells assessed as inhibition of serotonon-induced increase in cAMP levels by HTRF assay. The format is functional, cell-based. As to conditions: CHO-K1.
Test [6] shares this target. As to the kind of experiment: Agonist activity at human recombinant 5HT7 receptor expressed in CHOK1 cells assessed as increase in cAMP levels by HTRF assay. The format is functional, cell-based, CHO-K1.
The target is the same in test [7]. As to the kind of experiment: Agonist activity at human recombinant 5HT7 receptor expressed in CHOK1 cells assessed as increase in cAMP levels by HTRF assay relative to serotonin. The format is functional, cell-based. As to conditions: CHO-K1.
Test [8] concerns the target T3, 5-hydroxytryptamine receptor 1A (Homo sapiens) (UniProt P08908).
T3 sequence (whole entry): T2 sequence (P08908 whole entry)
As to the kind of experiment: Displacement of [3H]8-OH-DPAT from human recombinant 5HT1A receptor expressed in HEK293 cells at 1 uM. It counts as cell-based. Summed up: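 Membranes from transfected HEK-293 cells in 50 mM Tris-HCl, 5 mM MgSO4, pH 7.4, incubated in the dark 120 min at 37 °C with 4.9 nM [3H]8-OH-DPAT and 1 µM ligand (hydrochloride salt), triplicate. Nonspecific binding with 10 µM 5-HT. Filtration on 0.5% PEI-soaked filters, ice-cold Tris washes, scintillation counting; percent displacement.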

A value given as a limit tells only on which side of the number the result lay.

T1 sequence (P34969 whole entry): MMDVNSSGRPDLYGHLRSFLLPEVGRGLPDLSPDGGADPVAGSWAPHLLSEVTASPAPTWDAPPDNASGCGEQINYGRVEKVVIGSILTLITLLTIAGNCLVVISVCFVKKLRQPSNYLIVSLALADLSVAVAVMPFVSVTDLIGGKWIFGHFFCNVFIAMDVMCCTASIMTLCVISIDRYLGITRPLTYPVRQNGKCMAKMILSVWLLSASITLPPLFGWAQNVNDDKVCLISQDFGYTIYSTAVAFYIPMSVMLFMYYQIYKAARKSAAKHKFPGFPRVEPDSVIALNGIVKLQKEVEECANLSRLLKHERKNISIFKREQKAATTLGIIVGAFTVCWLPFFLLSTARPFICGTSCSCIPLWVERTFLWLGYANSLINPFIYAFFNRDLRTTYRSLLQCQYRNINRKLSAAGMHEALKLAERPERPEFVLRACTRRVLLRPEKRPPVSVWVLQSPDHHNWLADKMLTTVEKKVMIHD

As a reminder, the Ki is the dissociation constant of the complex between target and ligand, obtained from inhibition or displacement. With `O=C1Cc2ccccc2N1CCCCN1CCN(c2ccccc2)CC1`, the Ki in test [1] turned out to be 74 nM; in test [2], 124 nM.
For `COc1ccccc1N1CCN(CCCCN2Cc3ccccc3C2=O)CC1`, the Ki is 158 nM in test [1] and > 1000 nM in test [2].
The corresponding values for `COc1ccccc1N1CCN(CCCCCN2C(=O)Cc3ccccc32)CC1` are 63 nM and > 1000 nM.
On the same counts, the results for `O=C1Cc2ccccc2N1Cc1cccc(CN2CCN(c3cccc4ccccc34)CC2)c1` are > 1000 nM and > 1000 nM.
On to `O=C1Cc2ccccc2N1CCN1CCc2ccccc2C1`, for which the Ki in test [1] is 350 nM; in test [2] it was > 1000 nM.
Consider `O=C1Cc2ccccc2N1CCCCCN1CCN(c2cccc3ccccc23)CC1`, for which the inhibitory constant (Ki) in test [1] stood at 69 nM; in test [2], 16 nM.
As for `O=C1Cc2ccccc2N1CCCN1CCc2ccccc2C1`, the Ki in test [1] is 105 nM; in test [2], > 1000 nM.
On to `O=C1Cc2ccccc2N1CC#CCN1CCN(c2cccc3ccccc23)CC1`, for which the figures for the inhibition constant Ki in test [1] and in test [2] were > 1000 nM and 26 nM, respectively.
On the same counts, the results for `O=C1Cc2ccccc2N1C/C=C\CN1CCN(c2cccc3ccccc23)CC1` are 250 nM and 11.5 nM.
The corresponding values for `O=C1c2ccccc2CN1CCCCN1CCN(c2ccccc2)CC1` are > 1000 nM and 360 nM.
On the same counts, the results for `COc1ccccc1N1CCN(CCCCN2C(=O)Cc3ccccc32)CC1` are 32 nM and > 1000 nM.
For orientation: IC50 means the concentration needed to halve the response being measured. As to `CN1C[C@@H](NS(=O)(=O)N(C)C)C[C@@H]2c3cccc4c3c(cn4C)C[C@H]21` [MESULERGINE], the IC50 in test [3] was 120 nM.
Usually EC50 stands for the concentration giving half of the maximal effect. For `O=C1Cc2ccccc2N1CCCCN1CCc2ccccc2C1`, the Ki in test [1] came out at 7 nM; in test [2], 219 nM. For the same molecule, in test [4], the Ratio Ki was 31. Further, the Activity entry was “Dose-dependent effect” in test [5], “Dose-dependent effect” in test [6] (CHO-K1) and 40% in test [7]. In addition, the 50% effective concentration (EC50) in test [6] was 310 nM.
On to `O=C1c2ccccc2CN1CCCCCN1CCN(c2ccccc2)CC1`, for which the results for the inhibition constant (Ki) in test [1] and in test [2] were 203 nM and > 1000 nM, respectively.
On to `O=C1Cc2ccccc2N1CCCCN1CCN(c2cccc3ccccc23)CC1`, for which the Ki amounted to 47 nM in test [1] and 22 nM in test [2].
Turning to `O=C1c2cccc3cccc(c23)N1CCCCCN1CCN(c2ccccc2)CC1` [UCM-5600], the Ki in test [1] came out at 89 nM. For the same molecule, the Activity in test [8] came to 92%.
As to `O=C1Cc2ccccc2N1CCCCN1CCC(c2ccccc2)CC1`, the figures for the inhibitory constant (Ki) in test [1] and in test [2] were 160 nM and > 1000 nM, respectively.
On the same counts, the results for `O=C1Cc2ccccc2N1C/C=C/CN1CCN(c2cccc3ccccc23)CC1` are 69 nM and 39 nM.
As for `O=C1Cc2ccccc2N1CCCCCN1CCN(c2cccc3[nH]cnc23)CC1`, the Ki is 68 nM in test [1] and 18.1 nM in test [2].
On to `O=C1Cc2ccccc2N1Cc1ccc(CN2CCN(c3cccc4ccccc34)CC2)cc1`, for which the Ki in test [1] was > 1000 nM; in test [2], 181 nM.
For the molecule `O=C1Cc2ccccc2N1CCCCCN1CCN(c2ccccc2)CC1`, the Ki in test [1] was 63 nM; in test [2], > 1000 nM.
The corresponding values for `O=C1Cc2ccccc2N1CCCCN1CCCC(c2ccccc2)C1` (stereo not drawn) are 193 nM and > 1000 nM.
